FN deposition inh: inhibitors of fibronectin matrix deposition, primary screen, AH1F cells, Alexa488-fibronectin fluorescence, plate reader; AH1F fibroblasts, overnight; inhibition, % at 12.6 µM; hit rate 0.086% among 350,000; AID 743247, 2014;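 active means mean inhibition across replicates of 30% or more, regardless of how many single replicates reach that level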;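 further: positive control wells lacked labelled fibronectin entirely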
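test system = AH1F fibroblasts assembling fluorescent fibronectin matrix | quantity = 10000 AH1F cells per well | buffer or medium = DMEM plus 2% serum, read in PBS | doses = single dose, pinned | incubation = 1 h cell attachment, overnight exposure to compound and label | detection = fluorescence at 485 nm excitation, 525 nm emission | read-out basis = inhibition from reduced deposited-fibronectin fluorescence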
DENV2 CPE: inhibitors of DENV2 cytopathic effect, primary screen, cell-based, plate reader, single concentration; DENV2-infected cells, cytopathic effect rescue; CPE inhibition, % at 9.99 µM; hit rate 1.7% among 350,000; AID 651640, 2012; in the data active means CPE inhibition above about 20%, passing the limit was not always enough; tested in BHK-21 cells;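 further: 0% = median of neutral control wells and 100% = median of positive control wells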
PGC1a acetyl inh: inhibitors of PGC1a acetylation signal, primary screen, cell-based, U2OS, AlphaScreen, inhibitor mode; inhibition, % at 15.6 µM; AID 651687, 2012; hit rate 0.17% among 350,000; AlphaScreen anti-acetyl-lysine; with virally co-expressed GCN5 acetyltransferase;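 active means every replicate shows inhibition of at least 40%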;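 further: 0% = neutral control wells and 100% = positive control wells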
HIV Env fusion: inhibitors of HIV-1 Env-driven cell-cell fusion, primary screen, HeLa-JRFL effector, CEM21 target cells, luciferase; AID 651610, 2012; inhibition, % at 12.3 µM; hit rate 1.1% among 360,000;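 active means mean replicate inhibition score of at least 50 and every replicate individually at or above 50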;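 further: 0% = plate neutral controls and 100% = maraviroc near 300 nM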
rRNA inh HTS: reduced GFP signal of wild-type E. coli, primary screen, bacterial rRNA inhibitor project, GFP/RFP fluorescence, OD600, single point | E. coli WT GFP vs humanized-ribosome RFP mutants, 24 h; active compounds read low; DMSO median 0, no signal -100 | GFP signal change (wild-type ribosome), % (concentration not given with the values) | hit rate 1.6% among 350,000;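 active means significant combined selectivity score with lowered wild-type GFP, culture density cut under 30%, mutant RFP and density less affected; inactive means any of these conditions unmet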
PglD inh: C. jejuni PglD acetyltransferase inhibitors, primary screen, biochemical, DTNB colorimetric, single point | inhibition, % at 12.5 µM | hit rate 0.098% among 360,000 | purified PglD enzyme, DTNB colorimetric CoA detection | UDP-N-acetylbacillosamine N-acetyltransferase PglD (Campylobacter jejuni) | AID 602405, 2012; in the data active means inhibition above about 16%, passing the limit was not always enough
An asterisk follows results filed as active; ? = inconclusive; . = not tested or not shown; ! = a repeat was not active; [ ] = remark or other dose. This is a sample that favours compounds with a hit; in the whole collection about 3.5% have one here.

SMILES	FN deposition inh	DENV2 CPE	PGC1a acetyl inh	HIV Env fusion	rRNA inh HTS	PglD inh
Cc1cc(C(=O)COc2ccc([N+](=O)[O-])cc2)c(C)n1C1CC1	2.0	9.2	1.5	-24.4	8.7	1.0
CCOc1ccccc1N1CCN(C(=O)c2cc(S(=O)(=O)N3CCCCC3)ccc2C)CC1	2.4	-6.4	.	.	-11.3	4.6
C[C@@H](NC(=O)C[C@H]1CC[C@@H]2[C@@H](COc3ccc(NC(=O)C4CCOCC4)cc3C(=O)N2C)O1)c1ccccc1	5.5	.	1.8	.	3.4	.
COc1ccc(S(=O)(=O)N(C)C[C@@H]2Oc3ccc(NC(=O)C4CCCCC4)cc3CC(=O)N([C@@H](C)CO)C[C@@H]2C)cc1	.	28.0*	1.0	65.7*[16.7 µM]	-1.3	-0.6
O=C(Nc1ccccc1)C1=C[C@H](c2csc3ccccc23)C[C@H](OCCCCO)O1	-3.0	20.2*!	-4.1	-2.3	0.9	-2.4
Cc1cccc(NC(=O)CN(C)S(=O)(=O)c2cccc3cccnc23)c1	2.8	-4.0	-0.2	-6.3	-7.3	-4.2
C[C@@H]1CN([C@H](C)CO)C(=O)CCCn2cc(nn2)CO[C@@H]1CN(C)Cc1ccc(Cl)c(Cl)c1	-1.2	.	10.4	.	-8.2	.
O=S1c2ccccc2Oc2ccccc21	5.6	-1.5	-4.8	14.5	5.9	.
O=C1N[C@@H](Cc2ccccc2)COCc2cn(nn2)CC[C@@H]1Cc1cccc(Cl)c1	-1.8	.	.	.	0.8	.
CC(NC(=O)c1ccc(CS(=O)(=O)c2ccc(Cl)cc2)o1)c1ccc2c(c1)OCCO2 (centres undefined)	.	4.6	-6.2	.	-17.1*	0.1
O=C(NNC(=O)c1ccccc1O)c1ccc(-c2ccc([N+](=O)[O-])cc2)o1	.	-3.6	.	-1.1	-24.5*	.
COc1ccc(CCN2C(=O)c3ccccc3C2c2nnnn2Cc2ccccc2)cc1OC (centres undefined)	-1.6	2.8	.	3.4	-20.7*	.
Cc1[nH]c2ccc(-c3n[nH]c(=S)n3C)cc2c1C	.	9.9	-28.1	.	-15.8*	-1.7
O=[N+]([O-])c1ccc(NC(=S)N2CCc3ccccc32)cc1	.	-8.3	.	14.5	-18.9*	-1.0
CC=Cc1ccc2n(c1=O)C[C@H]1[C@H](CO)[C@@H](C(=O)OC)N(CCc3ccccc3)[C@@H]21 (mixture of isomers)	.	9.4	.	59.9*[16.7 µM]	-3.8	0.7
C[C@H](CO)N1C[C@H](C)[C@H](CN(C)Cc2ccc(-c3ccccc3)cc2)Oc2c(NC(=O)c3nc4ccccc4s3)cccc2C1=O	.	41.4*	21.8	22.4[16.7 µM]	2.5	-1.3
Cc1noc(C)c1S(=O)(=O)Nc1ccc2c(c1)C(=O)N([C@H](C)CO)C[C@H](C)[C@@H](CN(C)C(=O)C1CCCCC1)OCCCC[C@@H](C)O2	.	-12.0	-7.1	-23.7[16.7 µM]	3.0	1.7
COc1ccc2c3c(n(C)c2c1)[C@H](CO)N(C(=O)Nc1ccccc1F)CC31CN(C)C1	.	86.0*	-12.1	.	5.3	.
CN1C[C@@H]2[C@H](c3ccccc31)[C@H](CO)N2C(=O)CN1CCOCC1	.	37.2*	0.8	.	-0.1	2.9
O=C(NCc1ccccc1)c1csc(-c2cccnc2)n1	8.0	3.6	.	27.9	-37.2*	.
N#C[C@H]1[C@H](c2ccccc2-c2ccccc2F)[C@H](CO)N1C(=O)c1ccccn1	-18.5	17.8	1.6	-14.1[16.7 µM]	-5.4	.
O=c1c2ccccc2nnn1CSc1nc2cc(Cl)ccc2c(=O)n1Cc1ccco1	2.9	.	.	2.2	.	.
Cc1cc(C(=O)N2CCN(Cc3ccccc3)CC2)ccc1[N+](=O)[O-]	2.4	1.6	.	-11.1	-4.6	9.0
CC(C)NC(=O)Nc1cccc2c1O[C@@H](CN(C)C(=O)Nc1ccc3c(c1)OCO3)[C@@H](C)CN([C@H](C)CO)C2=O	.	1.7	-6.7	.	-0.4	-23.1
CC(OC(=O)Cc1coc2ccc3ccccc3c12)C(=O)Nc1ncc(Cl)cc1Cl (centres undefined)	1.8	.	.	1.2	.	.
SMILES	FN deposition inh	DENV2 CPE	PGC1a acetyl inh	HIV Env fusion	rRNA inh HTS	PglD inh
COc1cccc(OC)c1NC(=O)C1CCCN1C(=O)NCc1ccccc1 (centres undefined)	0.7	.	96.9*	-146.5	.	-2.1
C[C@@H]1CN([C@H](C)CO)C(=O)c2cc(NC(=O)c3ccncc3)ccc2O[C@@H](C)CCCCO[C@H]1CN(C)Cc1ccc(Cl)c(Cl)c1	-14.2	85.4*	7.8	.	-1.3	.
O=C(Nc1cccc(Cl)c1)N[C@H]1CC[C@@H](CCNC(=O)C2CCC2)O[C@H]1CO	.	1.3	-8.4	20.9[16.7 µM]	-0.2	2.2
COc1ccc(-c2csc3nc(-c4ccccc4OC)oc(=O)c23)cc1	.	-2.8	-13.5	20.8	-20.3*	0.1
CS(=O)(=O)N(CC(=O)Nc1ccc(CC#N)cc1)c1ccc(C23CC4CC(CC(C4)C2)C3)cc1	.	2.9	-32.0	.	5.9	-3.0
CN1CCN(C(=O)C[C@@H]2CC[C@H]3[C@@H](COC[C@@H](O)CN3Cc3cccc(Cl)c3)O2)CC1	-7.3	27.1*	-6.0	.	-1.3	3.0
CCCn1c(CN(C)Cc2ccccc2)nc2c1c(=O)n(C)c(=O)n2C	1.8	.	2.3	44.8	.	0.4
COc1ccc(-c2nc3cc(NC(=O)Cc4ccc(OC)c(OC)c4)ccc3o2)cc1	1.8	.	13.2	63.4*	.	4.6
C[C@@H]1CN([C@H](C)CO)S(=O)(=O)c2ccc(Br)cc2O[C@@H]1CN(C)Cc1ccccc1	.	-11.0	-4.8	-23.4[16.7 µM]	-5.3	1.4
COc1cccc(-c2ccc(C3[C@H]4CNC[C@@H]3N4C(=O)Nc3ccccc3OC)cc2)c1 (some centres undefined)	-5.8	?	-2.2	.	7.7	.
C[C@H]1CN([C@@H](C)CO)C(=O)Cc2cc(NC(=O)C3CCCCC3)ccc2O[C@@H]1CN(C)C	.	-2.8	15.9	11.0[16.7 µM]	-0.1	-0.1
O=C(N/N=C/c1c[nH]c2ccc(Br)cc12)C1CC1	-0.7	2.9	-1.6	-2.0	-33.5*	.
O=C(NC1CCCCC1)N[C@@H]1C=C[C@@H](CC(=O)N2CCOCC2)O[C@@H]1CO	.	-2.6	-7.9	.	3.8	-1.9
CN(C)C(=O)C[C@H]1C[C@@H]2c3cc(NS(=O)(=O)c4ccccc4)ccc3O[C@@H]2[C@@H](CO)O1	-12.8	-4.7	-3.2	.	-1.5	-1.0
C/C(=N\NC(=O)COc1ccc(C)cc1[N+](=O)[O-])c1cccs1	2.5	-2.3	0.6	-17.6	6.0	.

Screens deposited in PubChem BioAssay by Broad Institute.
